Laboratory results from ChEMBL document CHEMBL1212862, “Role of 2',6'-dimethyl-l-tyrosine (Dmt) in some opioid lead compounds” (Bioorg Med Chem, 2010).

Legend:
[1] = biological target: Delta-type opioid receptor (Rattus norvegicus, UniProt P33533); test: Displacement of [3H]deltorphin 2 from delta opioid receptor in Sprague-Dawley rat brain P2 synaptosomal membrane
In short: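 Equilibrium incubation 2.5 h at 23 °C. Filtration through glass fibre filters pre-soaked in 0.1% polyethylenimine, then three washes in ice-cold buffered 0.1% BSA. Ki by Cheng–Prusoff.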

[2] = biological target: Mu-type opioid receptor (Rattus norvegicus, UniProt P33535); test: Displacement of [3H]DAMGO from mu opioid receptor in Sprague-Dawley rat brain P2 synaptosomal membrane
Sequence of Mu-type opioid receptor (Rattus norvegicus, UniProt P33535) (P33535 whole entry): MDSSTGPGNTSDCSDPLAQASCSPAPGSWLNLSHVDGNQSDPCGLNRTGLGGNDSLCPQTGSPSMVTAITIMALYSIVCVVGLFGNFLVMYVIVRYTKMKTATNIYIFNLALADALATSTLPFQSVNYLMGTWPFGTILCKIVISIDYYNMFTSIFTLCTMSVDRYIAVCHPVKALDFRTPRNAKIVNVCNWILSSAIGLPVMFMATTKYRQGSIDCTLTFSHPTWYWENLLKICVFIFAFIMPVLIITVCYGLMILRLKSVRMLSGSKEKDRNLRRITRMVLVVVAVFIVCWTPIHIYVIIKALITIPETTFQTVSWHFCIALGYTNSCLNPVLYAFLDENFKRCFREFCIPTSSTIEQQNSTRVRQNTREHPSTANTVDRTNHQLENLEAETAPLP

[3] = biological target: T1, Delta-type opioid receptor (Mus musculus, UniProt P32300); test: Agonist activity at delta opioid receptor in mouse vas deference; type: functional
T1 sequence (P32300 whole entry): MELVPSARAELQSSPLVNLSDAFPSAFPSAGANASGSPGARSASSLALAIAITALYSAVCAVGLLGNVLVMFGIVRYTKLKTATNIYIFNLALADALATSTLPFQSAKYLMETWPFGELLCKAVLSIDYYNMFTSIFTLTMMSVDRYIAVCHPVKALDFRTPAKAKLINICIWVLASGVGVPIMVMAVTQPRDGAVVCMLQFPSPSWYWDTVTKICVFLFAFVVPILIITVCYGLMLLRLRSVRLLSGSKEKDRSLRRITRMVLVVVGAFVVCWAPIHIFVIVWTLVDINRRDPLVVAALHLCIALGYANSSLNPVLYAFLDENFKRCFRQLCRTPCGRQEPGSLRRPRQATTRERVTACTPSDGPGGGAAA
In short: (§1)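 Isolated tissue assay in organ baths with balanced salt solution in physiological buffer, pH 7.5. Delta agonism measured on single mouse vas deferens, mu agonism on myenteric plexus longitudinal muscle strips (2–3 cm) from small intestine of male Hartley guinea pigs. Inhibition of electrically evoked contraction; IC50 (nM) from dose-response curves. DPDPE (MVD) and PL017 (GPI) run as internal standards. Mean ± SE of at least four tissue samples.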

[4] = biological target: T2, Mu-type opioid receptor (Cavia porcellus, UniProt P97266); test: Agonist activity at mu opioid receptor in Hartley guinea pig small intestine; type: functional, tissue-based; in short: as §1
T2 sequence (P97266 whole entry): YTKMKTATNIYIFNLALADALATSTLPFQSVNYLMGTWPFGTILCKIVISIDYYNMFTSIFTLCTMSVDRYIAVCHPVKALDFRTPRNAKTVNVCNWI

[5] = species: Rattus norvegicus; test: Ratio of Ki for Sprague-Dawley rat mu opioid receptor to Ki for Sprague-Dawley rat delta opioid receptor
[6] = biological target: T1, Delta-type opioid receptor; test: Antagonist activity at delta opioid receptor in mouse vas deference; type: functional; conditions: read-out: pA2 (converted)
In short: (§2)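 Organ-bath tissue preparations in physiological buffer, pH 7.5, with electrically evoked contractions. Delta antagonism on mouse vas deferens measured against deltorphin II. Mu antagonism on male Hartley guinea pig ileum myenteric plexus longitudinal muscle measured against endomorphin-2. pA2 derived by the Kosterlitz and Watt method.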

[7] = biological target: T2, Mu-type opioid receptor; test: Antagonist activity at mu opioid receptor in Hartley guinea pig small intestine; type: functional, tissue-based; conditions: read-out: pA2 (converted); in short: as §2

Sequence of Delta-type opioid receptor (Rattus norvegicus, UniProt P33533) (P33533 whole entry): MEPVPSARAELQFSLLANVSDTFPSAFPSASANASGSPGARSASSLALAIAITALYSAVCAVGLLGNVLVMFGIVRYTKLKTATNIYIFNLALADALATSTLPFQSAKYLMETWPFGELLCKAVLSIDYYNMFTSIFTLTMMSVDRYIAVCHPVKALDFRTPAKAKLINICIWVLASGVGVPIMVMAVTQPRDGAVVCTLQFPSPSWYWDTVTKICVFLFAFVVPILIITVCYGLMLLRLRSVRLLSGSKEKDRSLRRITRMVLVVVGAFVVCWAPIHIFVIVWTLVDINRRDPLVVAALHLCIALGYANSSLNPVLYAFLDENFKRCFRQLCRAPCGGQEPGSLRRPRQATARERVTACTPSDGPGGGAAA

Compound | Ki [1] [nM] | Ki [2] [nM] | IC50 [3] [nM] | IC50 [4] [nM] | Selectivity ratio [5] | Kb [6] [nM] | Kb [7] [nM]
N[C@@H](Cc1c(F)cc(O)cc1F)C(=O)N1Cc2ccccc2C[C@H]1C(=O)NCc1nc2ccccc2[nH]1 | 1.01 | 54.5 | 67.3 | > 10000 | 54 | – | –
N[C@@H](Cc1ccc(O)cc1)C(=O)N1Cc2ccccc2C[C@H]1C(=O)N[C@@H](CC(=O)O)c1nc2ccccc2[nH]1 | 0.177 | 684 | – | – | 3860 | 1.41 | –
N[C@@H](Cc1ccc(O)cc1)C(=O)N1Cc2ccccc2C[C@H]1C(=O)NCc1nc2ccccc2[nH]1 | 0.913 | 66.9 | 50.1 | 4220 | 73 | – | –
Cc1cc(O)cc(C)c1C[C@@H](C(=O)N1Cc2ccccc2C[C@H]1C(N)=O)N(C)C | 0.309 | 511 | – | – | 1660 | 0.126 | 501
CN(C)[C@@H](Cc1c(F)cc(O)cc1F)C(=O)N1Cc2ccccc2C[C@H]1C(=O)O | 29.2 | 573 | – | – | 20 | – | –
CN(C)[C@@H](Cc1ccc(O)cc1)C(=O)N1Cc2ccccc2C[C@H]1C(N)=O | 201 | 1450 | – | – | 7 | – | –
Cc1cc(O)cc(C)c1C[C@@H](C(=O)N1Cc2ccccc2C[C@H]1C(=O)O)N(C)C | 0.118 | – | – | – | 20600 | – | 1580
N[C@@H](Cc1c(F)cc(O)cc1F)C(=O)N1Cc2ccccc2C[C@H]1C(=O)N[C@@H](CC(=O)O)c1nc2ccccc2[nH]1 | 0.162 | 225 | – | – | 1390 | 1.12 | –
CN(C)[C@@H](Cc1ccc(O)cc1)C(=O)N1Cc2ccccc2C[C@H]1C(=O)O | 34.8 | 1230 | – | – | 35 | – | –
CN(C)[C@@H](Cc1c(F)cc(O)cc1F)C(=O)N1Cc2ccccc2C[C@H]1C(N)=O | 176 | 596 | – | – | 3 | – | –
